Results taken from PubChem BioAssay AID588702 (Broad Institute, 2011).
The source made the active and inactive calls.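 The calls were made as follows: active = marked loss of luminescence, read as toxicity to breast epithelial cells carrying a control GFP hairpin; inactive = the rest.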

System: not listed separately
Experiment: cytotoxicity in HMLE control cells, dose response, counter-screen for breast cancer stem cell project, cell-based, CellTiter-Glo luminescence, dry powder samples (AID 588702)
Settings: HMLE_shGFP viability, CellTiter-Glo luminescence, 72 h
Method in brief: (§1)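 system = HMLE_shGFP control cell line | quantity = 1000 HMLE_shGFP cells per well | compound dosing = pin-transferred compound | controls = DMSO-only wells as negative control | detection = CellTiter-Glo luminescence for cell viability | buffer or medium = serum-free screening medium for cell seeding | schedule = 24 h cell attachment before dosing, then 72 h compound exposure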

In the case of `O=C(COc1c(Cl)cc(Cl)cc1Cl)N/N=C/c1ccc[nH]1`, the outcome was “inactive”.
For `O=C(COc1ccc(Cl)cc1Cl)N/N=C/c1cnc[nH]1`, the outcome was “inactive”.

System: HMLE_shGFP viability, CellTiter-Glo luminescence, 72 h
Experiment: as above
Settings: not given
Method in brief: as §1

First: O=C(COc1cc(Cl)ccc1Cl)N/N=C/c1ccc[nH]1
Second: O=C(COc1ccc(Cl)cc1Cl)N/N=C/c1ccc[nH]1
The AC50 of the first is 4.5-fold lower: 11.4 µM for the first, 51.4 µM for the second.

First: CC(C)(C)c1ccc2c(c1)OC(C(=O)N/N=C/c1ccc[nH]1)CO2 (configuration not stated)
Second: O=C(N/N=C/c1ccc[nH]1)c1cc2ccccc2o1
The AC50 of the first is 18-fold lower: 21.1 µM for the first, 378 µM for the second.

For `Cc1cc(Cl)ccc1OCC(=O)N/N=C/c1ccc[nH]1`, the AC50 was 29.9 µM.
